According to ChEMBL document CHEMBL1152796, “Azole antimicrobial pharmacophore-based tetrazoles: synthesis and biological evaluation as potential antimicrobial and anticonvulsant agents” (Bioorg Med Chem, 2009):
Values after ≈ are worked out from the molar mass of the structure shown. Active and inactive are the calls of the source. The rule behind the calls is not given here.

tested on: Staphylococcus aureus; experiment: Antibacterial activity against Staphylococcus aureus ATCC 6538 after 24 to 48 hrs by twofold serial dilution method; assay type: functional; conditions: not given
Procedure, shortened: (§1)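 Broth microdilution in Müller–Hinton broth. DMSO stocks at 800 were diluted twofold from 400 down to 6.25. Wells received 10^6 CFU/mL bacterial suspension and were incubated at 36 °C for 24–48 h, with controls. MIC was read per well. Duplicate assays; run only for compounds giving inhibition zones ≥14 mm.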

Structure (SMILES)	MIC [µg/mL]
Sc1nnc(COC(Cn2nnc(-c3ccccc3)n2)c2ccc(Cl)cc2)n1-c1ccccc1 (stereo unspecified)	12.5 (≈ 25.5 µM)
Sc1nnc(COC(Cn2nnc(-c3ccccc3)n2)c2ccc(Cl)cc2)n1-c1ccc(Cl)cc1 (stereo unspecified)	25 (≈ 47.7 µM)
Clc1ccc(C(Cn2nnc(-c3ccccc3)n2)OCc2nnc(Nc3ccccc3)o2)cc1 (stereo unspecified)	12.5 (≈ 26.4 µM)

tested on: Bacillus subtilis; experiment: Antibacterial activity against Bacillus subtilis NRRL B-14819 after 24 to 48 hrs by twofold serial dilution method; assay type: functional; conditions: not given; procedure, shortened: as §1

Structure (SMILES)	MIC [µg/mL]
Sc1nnc(COC(Cn2nnc(-c3ccccc3)n2)c2ccc(Cl)cc2)n1-c1ccccc1 (stereo unspecified)	50 (≈ 102 µM)
Sc1nnc(COC(Cn2nnc(-c3ccccc3)n2)c2ccc(Cl)cc2)n1-c1ccc(Cl)cc1 (stereo unspecified)	50 (≈ 95.3 µM)
Clc1ccc(C(Cn2nnc(-c3ccccc3)n2)OCc2nnc(Nc3ccccc3)o2)cc1 (stereo unspecified)	50 (≈ 106 µM)

tested on: Micrococcus luteus; experiment: Antibacterial activity against Micrococcus luteus ATCC 21881 after 24 to 48 hrs by twofold serial dilution method; assay type: functional; conditions: not given; procedure, shortened: as §1

Structure (SMILES)	MIC [µg/mL]
Sc1nnc(COC(Cn2nnc(-c3ccccc3)n2)c2ccc(Cl)cc2)n1-c1ccccc1 (stereo unspecified)	50 (≈ 102 µM)
Sc1nnc(COC(Cn2nnc(-c3ccccc3)n2)c2ccc(Cl)cc2)n1-c1ccc(Cl)cc1 (stereo unspecified)	100 (≈ 191 µM)
Clc1ccc(C(Cn2nnc(-c3ccccc3)n2)OCc2nnc(Nc3ccccc3)o2)cc1 (stereo unspecified)	100 (≈ 211 µM)

tested on: Escherichia coli; experiment: Antibacterial activity against Escherichia coli ATCC 25922 after 24 to 48 hrs by twofold serial dilution method; assay type: functional; conditions: not given; procedure, shortened: as §1

Structure (SMILES)	MIC [µg/mL]
Sc1nnc(COC(Cn2nnc(-c3ccccc3)n2)c2ccc(Cl)cc2)n1-c1ccccc1 (stereo unspecified)	50 (≈ 102 µM)
Sc1nnc(COC(Cn2nnc(-c3ccccc3)n2)c2ccc(Cl)cc2)n1-c1ccc(Cl)cc1 (stereo unspecified)	100 (≈ 191 µM)
Clc1ccc(C(Cn2nnc(-c3ccccc3)n2)OCc2nnc(Nc3ccccc3)o2)cc1 (stereo unspecified)	25 (≈ 52.8 µM)

tested on: Pseudomonas aeruginosa; experiment: Antibacterial activity against Pseudomonas aeruginosa ATCC 27853 after 24 to 48 hrs by twofold serial dilution method; assay type: functional; conditions: not given; procedure, shortened: as §1

Structure (SMILES)	MIC [µg/mL]
Sc1nnc(COC(Cn2nnc(-c3ccccc3)n2)c2ccc(Cl)cc2)n1-c1ccccc1 (stereo unspecified)	100 (≈ 204 µM)
Sc1nnc(COC(Cn2nnc(-c3ccccc3)n2)c2ccc(Cl)cc2)n1-c1ccc(Cl)cc1 (stereo unspecified)	≥ 200
Clc1ccc(C(Cn2nnc(-c3ccccc3)n2)OCc2nnc(Nc3ccccc3)o2)cc1 (stereo unspecified)	100 (≈ 211 µM)

tested on: Klebsiella pneumoniae; experiment: Antibacterial activity against Klebsiella pneumoniae isolate after 24 to 48 hrs by twofold serial dilution method; assay type: functional; conditions: not given; procedure, shortened: as §1

Structure (SMILES)	MIC [µg/mL]
Sc1nnc(COC(Cn2nnc(-c3ccccc3)n2)c2ccc(Cl)cc2)n1-c1ccccc1 (stereo unspecified)	50 (≈ 102 µM)
Sc1nnc(COC(Cn2nnc(-c3ccccc3)n2)c2ccc(Cl)cc2)n1-c1ccc(Cl)cc1 (stereo unspecified)	100 (≈ 191 µM)
Clc1ccc(C(Cn2nnc(-c3ccccc3)n2)OCc2nnc(Nc3ccccc3)o2)cc1 (stereo unspecified)	100 (≈ 211 µM)

tested on: Candida tropicalis; experiment: Antifungal activity against Candida tropicalis isolate after 72 hrs by twofold serial dilution method; assay type: functional, organism-based; conditions: not given

Structure (SMILES)	Activity
Sc1nnc(COC(Cn2nnc(-c3ccccc3)n2)c2ccc(Cl)cc2)n1-c1ccccc1 (stereo unspecified)	inactive
Sc1nnc(COC(Cn2nnc(-c3ccccc3)n2)c2ccc(Cl)cc2)n1-c1ccc(Cl)cc1 (stereo unspecified)	inactive
Clc1ccc(C(Cn2nnc(-c3ccccc3)n2)OCc2nnc(Nc3ccccc3)o2)cc1 (stereo unspecified)	inactive

tested on: Pichia kudriavzevii; experiment: Antifungal activity against Candida krusei isolate after 72 hrs by twofold serial dilution method; assay type: functional, organism-based; conditions: not given

Structure (SMILES)	Activity
Sc1nnc(COC(Cn2nnc(-c3ccccc3)n2)c2ccc(Cl)cc2)n1-c1ccccc1 (stereo unspecified)	inactive
Sc1nnc(COC(Cn2nnc(-c3ccccc3)n2)c2ccc(Cl)cc2)n1-c1ccc(Cl)cc1 (stereo unspecified)	inactive
Clc1ccc(C(Cn2nnc(-c3ccccc3)n2)OCc2nnc(Nc3ccccc3)o2)cc1 (stereo unspecified)	inactive

tested on: Aspergillus niger; experiment: Antifungal activity against Aspergillus niger isolate after 72 hrs by twofold serial dilution method; assay type: functional, organism-based; conditions: not given

Structure (SMILES)	Activity
Sc1nnc(COC(Cn2nnc(-c3ccccc3)n2)c2ccc(Cl)cc2)n1-c1ccccc1 (stereo unspecified)	inactive
Sc1nnc(COC(Cn2nnc(-c3ccccc3)n2)c2ccc(Cl)cc2)n1-c1ccc(Cl)cc1 (stereo unspecified)	inactive
Clc1ccc(C(Cn2nnc(-c3ccccc3)n2)OCc2nnc(Nc3ccccc3)o2)cc1 (stereo unspecified)	inactive

tested on: Trichophyton rubrum; experiment: Antifungal activity against Trichophyton rubrum isolate after 72 hrs by twofold serial dilution method; assay type: functional, organism-based; conditions: not given

Structure (SMILES)	Activity
Sc1nnc(COC(Cn2nnc(-c3ccccc3)n2)c2ccc(Cl)cc2)n1-c1ccccc1 (stereo unspecified)	inactive
Sc1nnc(COC(Cn2nnc(-c3ccccc3)n2)c2ccc(Cl)cc2)n1-c1ccc(Cl)cc1 (stereo unspecified)	inactive
Clc1ccc(C(Cn2nnc(-c3ccccc3)n2)OCc2nnc(Nc3ccccc3)o2)cc1 (stereo unspecified)	inactive

tested on: Mus musculus; experiment: Anticonvulsant activity in Wister albino mouse assessed as protection against subcutaneous metrazole-induced seizures at 100 mg/kg, ip administered 30 mins before metrazole challenge measured after 30 mins; assay type: functional; conditions: route intraperitoneal
Procedure, shortened: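 Wistar albino mice, either sex, 25–30 g, 3 months old, in groups of six. Compounds in DMSO were given ip at 30, 100 or 300 mg/kg; vehicle-only controls. After 30 min, metrazole 100 mg/kg in DMSO was injected sc at the posterior midline. Protection meant absence of any clonic spasm lasting ≥5 s; scored as protected/tested.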

Structure (SMILES)	Activity [%]
Sc1nnc(COC(Cn2nnc(-c3ccccc3)n2)c2ccc(Cl)cc2)n1-c1ccccc1 (stereo unspecified)	33

tested on: Mus musculus; experiment: Anticonvulsant activity in Wister albino mouse assessed as protection against maximal electroshock-induced seizures at 100 mg/kg, ip administered 30 mins before metrazole challenge measured after 30 mins; assay type: functional; conditions: route intraperitoneal

Structure (SMILES)	Activity [%]
Sc1nnc(COC(Cn2nnc(-c3ccccc3)n2)c2ccc(Cl)cc2)n1-c1ccccc1 (stereo unspecified)	33

tested on: Staphylococcus aureus; experiment: Antibacterial activity against Staphylococcus aureus ATCC 6538 at 1 mg/mL after 24 hrs by agar diffusion method; assay type: functional; conditions: ATCC 6538, 24 h, read-out: Diameter of inhibition zone
Procedure, shortened: (§2)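 Agar disc diffusion: 5 mm sterile paper discs soaked in 1 mg/mL test solution in DMSO were placed on agar seeded with the organism, in triplicate, with a DMSO-only control. Bacterial plates were incubated at 37 °C for 24 h and fungal plates for 7 days. Read-out was the average inhibition-zone diameter in mm. Fungi were clinical isolates.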

Structure (SMILES)	zone of inhibition at 1000 µg/mL [mm]
Sc1nnc(COC(Cn2nnc(-c3ccccc3)n2)c2ccc(Cl)cc2)n1-c1ccccc1 (stereo unspecified)	≥ 14
Sc1nnc(COC(Cn2nnc(-c3ccccc3)n2)c2ccc(Cl)cc2)n1-c1ccc(Cl)cc1 (stereo unspecified)	≥ 14
Clc1ccc(C(Cn2nnc(-c3ccccc3)n2)OCc2nnc(Nc3ccccc3)o2)cc1 (stereo unspecified)	≥ 14

tested on: Bacillus subtilis; experiment: Antibacterial activity against Bacillus subtilis NRRL B-14819 at 1 mg/mL after 24 hrs by agar diffusion method; assay type: functional; conditions: read-out: Diameter of inhibition zone; procedure, shortened: as §2

Structure (SMILES)	zone of inhibition at 1000 µg/mL [mm]
Sc1nnc(COC(Cn2nnc(-c3ccccc3)n2)c2ccc(Cl)cc2)n1-c1ccccc1 (stereo unspecified)	≥ 14
Sc1nnc(COC(Cn2nnc(-c3ccccc3)n2)c2ccc(Cl)cc2)n1-c1ccc(Cl)cc1 (stereo unspecified)	≥ 14
Clc1ccc(C(Cn2nnc(-c3ccccc3)n2)OCc2nnc(Nc3ccccc3)o2)cc1 (stereo unspecified)	≥ 14

tested on: Micrococcus luteus; experiment: Antibacterial activity against Micrococcus luteus ATCC 21881 at 1 mg/mL after 24 hrs by agar diffusion method; assay type: functional; conditions: ATCC 21881, 24 h, read-out: Diameter of inhibition zone; procedure, shortened: as §2

Structure (SMILES)	zone of inhibition at 1000 µg/mL [mm]
Sc1nnc(COC(Cn2nnc(-c3ccccc3)n2)c2ccc(Cl)cc2)n1-c1ccccc1 (stereo unspecified)	≥ 14
Sc1nnc(COC(Cn2nnc(-c3ccccc3)n2)c2ccc(Cl)cc2)n1-c1ccc(Cl)cc1 (stereo unspecified)	≥ 14
Clc1ccc(C(Cn2nnc(-c3ccccc3)n2)OCc2nnc(Nc3ccccc3)o2)cc1 (stereo unspecified)	≥ 14

tested on: Escherichia coli; experiment: Antibacterial activity against Escherichia coli ATCC 25922 at 1 mg/mL after 24 hrs by agar diffusion method; assay type: functional; conditions: ATCC 25922, 24 h, read-out: Diameter of inhibition zone; procedure, shortened: as §2

Structure (SMILES)	zone of inhibition at 1000 µg/mL [mm]
Sc1nnc(COC(Cn2nnc(-c3ccccc3)n2)c2ccc(Cl)cc2)n1-c1ccccc1 (stereo unspecified)	≥ 14
Sc1nnc(COC(Cn2nnc(-c3ccccc3)n2)c2ccc(Cl)cc2)n1-c1ccc(Cl)cc1 (stereo unspecified)	≥ 14
Clc1ccc(C(Cn2nnc(-c3ccccc3)n2)OCc2nnc(Nc3ccccc3)o2)cc1 (stereo unspecified)	≥ 14

tested on: Pseudomonas aeruginosa; experiment: Antibacterial activity against Pseudomonas aeruginosa ATCC 27853 at 1 mg/mL after 24 hrs by agar diffusion method; assay type: functional; conditions: ATCC 27853, 24 h, read-out: Diameter of inhibition zone; procedure, shortened: as §2

Structure (SMILES)	zone of inhibition at 1000 µg/mL [mm]
Sc1nnc(COC(Cn2nnc(-c3ccccc3)n2)c2ccc(Cl)cc2)n1-c1ccccc1 (stereo unspecified)	≥ 14
Sc1nnc(COC(Cn2nnc(-c3ccccc3)n2)c2ccc(Cl)cc2)n1-c1ccc(Cl)cc1 (stereo unspecified)	≥ 14
Clc1ccc(C(Cn2nnc(-c3ccccc3)n2)OCc2nnc(Nc3ccccc3)o2)cc1 (stereo unspecified)	≥ 14

tested on: Klebsiella pneumoniae; experiment: Antibacterial activity against Klebsiella pneumoniae isolate at 1 mg/mL after 24 hrs by agar diffusion method; assay type: functional; conditions: read-out: Diameter of inhibition zone; procedure, shortened: as §2

Structure (SMILES)	zone of inhibition at 1000 µg/mL [mm]
Sc1nnc(COC(Cn2nnc(-c3ccccc3)n2)c2ccc(Cl)cc2)n1-c1ccccc1 (stereo unspecified)	≥ 14
Sc1nnc(COC(Cn2nnc(-c3ccccc3)n2)c2ccc(Cl)cc2)n1-c1ccc(Cl)cc1 (stereo unspecified)	≥ 14
Clc1ccc(C(Cn2nnc(-c3ccccc3)n2)OCc2nnc(Nc3ccccc3)o2)cc1 (stereo unspecified)	≥ 14

tested on: Candida albicans; experiment: Antifungal activity against Candida albicans isolate at 1 mg/mL after 7 days by twofold serial dilution method; assay type: functional; conditions: 168 h, read-out: Diameter of inhibition zone

Structure (SMILES)	zone of inhibition at 1000 µg/mL [mm]
Sc1nnc(COC(Cn2nnc(-c3ccccc3)n2)c2ccc(Cl)cc2)n1-c1ccccc1 (stereo unspecified)	≥ 14
Sc1nnc(COC(Cn2nnc(-c3ccccc3)n2)c2ccc(Cl)cc2)n1-c1ccc(Cl)cc1 (stereo unspecified)	≥ 14
Clc1ccc(C(Cn2nnc(-c3ccccc3)n2)OCc2nnc(Nc3ccccc3)o2)cc1 (stereo unspecified)	≥ 14

tested on: Aspergillus fumigatus; experiment: Antifungal activity against Aspergillus fumigatus isolate at 1 mg/mL after 7 days by agar diffusion method; assay type: functional; conditions: 168 h, read-out: Diameter of inhibition zone; procedure, shortened: as §2

Structure (SMILES)	zone of inhibition at 1000 µg/mL [mm]
Sc1nnc(COC(Cn2nnc(-c3ccccc3)n2)c2ccc(Cl)cc2)n1-c1ccccc1 (stereo unspecified)	≥ 14
Sc1nnc(COC(Cn2nnc(-c3ccccc3)n2)c2ccc(Cl)cc2)n1-c1ccc(Cl)cc1 (stereo unspecified)	≥ 14
Clc1ccc(C(Cn2nnc(-c3ccccc3)n2)OCc2nnc(Nc3ccccc3)o2)cc1 (stereo unspecified)	≥ 14
